Results gathered from unrelated publications.
Each line is one published result; the experiments were not run side by side.
Target: Serine/threonine-protein kinase N1 (PKN1, Homo sapiens, UniProt Q16512)

| SMILES | observed | mode | method | tested at | endpoint | value |
| --- | --- | --- | --- | --- | --- | --- |
| Cn1cc(-c2cccc(N3CCc4c(sc5c4CC(C)(C)C5)C3=O)c2CO)cc(Nc2ccncn2)c1=O | enzyme activity | inhibitor | – | 1 µM | inhibition | 1% |
| COc1ncccc1-c1cnn2ccc(N3CCN(C(=O)OC(C)C)CC3)nc12 | binding | – | competition with immobilised ligand | 1 µM | remaining binding | 90% |
| O=c1[nH]c2ccc(Cl)cc2c(N[C@@H]2CN3CCC2CC3)c1-c1nc2ccccc2[nH]1 | enzyme activity | inhibitor | – | 1 µM | activity vs control | -1% |
| Cn1cncc1[C@@](O)(COc1ccc(C#N)cc1-c1ccc(OC(F)(F)F)cc1)c1ccc(C#N)cc1 | cell-free assay | – | competition with immobilised ligand | 1 µM | remaining binding | 100% |
| Cc1n[nH]c2ccc(-c3cncc(OC[C@@H](N)Cc4c[nH]c5ccccc45)c3)cc12 | enzyme activity | inhibitor | – | 1 µM | activity vs control | -1% |
| N#CC1(c2ccccn2)CCN(Cc2cc(C(=O)O)c(=O)n3ccccc23)CC1 | cell-free assay | – | competition with immobilised ligand | 1 µM | remaining binding | 100% |
| Nc1ncc(-c2nc(N3CCOCC3)nc(N3CCOCC3)n2)c(C(F)F)n1 | binding | – | competition with immobilised ligand | 10 µM | remaining binding | 49% |
| O=c1[nH]c2ccccc2n1C1CCN(Cc2ccc(-c3[nH]c4cc5ncnc5cc4nc3-c3ccccc3)cc2)CC1 | cell-free assay | – | – | 0.5 µM | remaining signal | 90.3% |
| Cc1ccccc1-n1c(Cn2cnc3c(N)ncnc32)nc2cccc(C)c2c1=O | enzyme activity | inhibitor | – | 1 µM | activity vs control | 81% |
| Cn1cc(-c2cc(F)cc(N3CCn4c(cc5c4CCCC5)C3=O)c2CO)cc(Nc2ccc(N3CCN(C4COC4)CC3)cn2)c1=O | enzyme activity | inhibitor | – | 0.1 µM | inhibition | 11% |
| CC(C)(C)c1cc(C=C(C#N)C#N)cc(Br)c1O | enzyme activity | inhibitor | – | 0.5 µM | remaining activity | 94.5% |
